From ChEMBL document CHEMBL1949585, “Design, synthesis and evaluation of telomerase inhibitory, hTERT repressing, and anti-proliferation activities of symmetrical 1,8-disubstituted amidoanthraquinones” (Eur J Med Chem, 2012)
Active and inactive are the calls of the source. The rule behind the calls is not given here.

Legend:
H1299 [1] = assay: Inhibition of human telomerase in H1299 cell lysate at 10 uM by PCR-based telomeric repeat amplification protocol assay; assay type: cell-free
Summary of the method: (§1)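 TRAP assay on telomerase-active H1299 cell extracts, with RNase A-treated extract as the negative control. Compound was preincubated with extract for 5 min at room temperature before the telomerase extension and PCR amplification. The initial screen used 10 µM, and IC50 came from a dose series.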

[2] = (§2) Inhibition of human telomerase in H1299 cell lysate compound incubated for 5 mins prior to telomerase extension by PCR-based telomeric repeat amplification protocol assay; assay type: cell-free; summary of the method: as §1
H1299 [3] = assay: as §2; assay type: cell-free; summary of the method: as §1
H1299 [4] = assay: Inhibition of human telomerase in H1299 cell lysate compound incubated post-telomerase extension by PCR-based telomeric repeat amplification protocol assay; assay type: cell-free
Summary of the method: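 Modified TRAP assay (TRAP-M) to test for interference with Taq polymerase. Compound was added to H1299 extract reactions right after the telomerase extension step and before PCR amplification.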

[5] = Cytotoxicity against human H1299 cells assessed as cell growth at 1 uM after 48 hrs by MTT assay; assay type: functional; conditions: NCI-H1299, 48 h, read-out: Activity
Summary of the method: (§3)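 H1299 non-small lung cancer cells were grown in RPMI 1640 with 10% FBS and penicillin/streptomycin at 37 °C in 5% CO2. About 2×10³ cells were seeded per well and held 24 h, then washed with PBS and given fresh medium. Compound, freshly dissolved in DMSO and diluted in complete medium, was added for 48 h. MTT was read at 550 nm after SDS/DMF lysis at 37 °C for 16 h. Values are from three experiments, untreated = 100%, ±SD.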

[6] = Cytotoxicity against human H1299 cells assessed as cell growth at 10 uM after 48 hrs by MTT assay; assay type: functional; conditions: NCI-H1299, 48 h, read-out: Activity; summary of the method: as §3
[7] = Cytotoxicity against human H1299 cells assessed as cell growth at 100 uM after 48 hrs by MTT assay; assay type: functional; conditions: NCI-H1299, 48 h, read-out: Activity; summary of the method: as §3
[8] = Inhibition of human TERT expression in H1299 cells at 1 uM after 24 hrs by secreted alkaline phosphatase reporter gene assay relative to control; values are per cent of control; conditions: NCI-H1299
[9] = Inhibition of human TERT expression in H1299 cells at 10 uM after 24 hrs by secreted alkaline phosphatase reporter gene assay relative to control; values are per cent of control; conditions: NCI-H1299
[10] = Inhibition of human TERT expression in H1299 cells at 100 uM after 24 hrs by secreted alkaline phosphatase reporter gene assay relative to control; values are per cent of control; conditions: NCI-H1299

IC50 [2]	Structure (SMILES)	inhibition (H1299 [1])	inhibition (H1299 [3])	inhibition (H1299 [4])	growth at 1 µM [5]	growth at 10 µM [6]	growth at 100 µM [7]	level, % of control [8]	level, % of control [9]	level, % of control [10]
6 µM	CN(C)CCCCNCCC(=O)Nc1cccc2c1C(=O)c1c(NC(=O)CCNCCCCN(C)C)cccc1C2=O	Active	Dose-dependent effect	Dose-dependent effect	98%	74%	7%	121%	97%	4%
3 µM	CC(C)NCCC(=O)Nc1cccc2c1C(=O)c1c(NC(=O)CCNC(C)C)cccc1C2=O	Active	Dose-dependent effect	Dose-dependent effect	101%	29%	14%	106%	16%	0%
–	CC(C)(C)OC(=O)NCCNCCC(=O)Nc1cccc2c1C(=O)c1c(NC(=O)CCNCCNC(=O)OC(C)(C)C)cccc1C2=O	–	–	–	82%	78%	11%	100%	84%	33%
–	CC(C)NCC(=O)Nc1cccc2c1C(=O)c1c(NC(=O)CNC(C)C)cccc1C2=O	–	–	–	89%	86%	14%	103%	101%	35%
–	CCCN(CCC)CC(=O)Nc1cccc2c1C(=O)c1c(NC(=O)CN(CCC)CCC)cccc1C2=O	–	–	–	90%	76%	66%	105%	101%	94%
